Activity calls are given as the source filed them. The rule behind the calls is not given here.
Columns and labels:
[1] = test system: PBMC; assay: Inhibition of LPS-induced TNFalpha production in human PBMC after 24 hrs by ELISA; format: functional, cell-based
[2] = test system: PBMC; assay: Inhibition of IFN-gamma production in human PBMC after 5 days by ELISA-based mixed lymphocyte reaction assay; format: functional, cell-based; conditions: 120 h
[3] = target: T1, Vitamin D3 receptor (Homo sapiens, UniProt P11473); assay: Activation of VDR in human THP1 cells assessed as increase in cathelicidin antimicrobial peptide mRNA expression by RT-PCR; format: cell-based, THP-1
T1 sequence (P11473 whole entry): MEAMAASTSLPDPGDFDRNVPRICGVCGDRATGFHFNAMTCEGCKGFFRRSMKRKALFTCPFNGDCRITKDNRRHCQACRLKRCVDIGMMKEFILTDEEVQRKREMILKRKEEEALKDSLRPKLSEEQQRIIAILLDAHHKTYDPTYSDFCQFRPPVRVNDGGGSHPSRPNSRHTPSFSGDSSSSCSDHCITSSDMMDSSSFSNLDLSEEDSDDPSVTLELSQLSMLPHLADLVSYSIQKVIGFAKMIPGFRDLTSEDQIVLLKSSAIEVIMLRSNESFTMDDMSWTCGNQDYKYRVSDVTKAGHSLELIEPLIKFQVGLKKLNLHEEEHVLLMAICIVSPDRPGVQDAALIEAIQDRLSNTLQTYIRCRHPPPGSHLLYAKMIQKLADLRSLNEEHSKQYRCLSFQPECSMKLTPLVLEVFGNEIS

[4] = test system: PBMC; assay: Inhibition of LPS-induced IL12/23p40 production in human PBMC after 24 hrs by ELISA; format: functional, cell-based
[5] = test system: PBMC; assay: Inhibition of LPS-induced IL6 production in human PBMC after 24 hrs by ELISA; format: functional, cell-based
[6] = test system: Mus musculus; assay: Induction of hypercalceimia in orally dosed C57BL/6 mouse administered daily for 4 days by colorimetric assay; format: functional
In short: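 Eight-week-old female C57BL/6 mice, 3 per group, were given one oral dose daily for 4 days in miglyol, at 0.01 to 300 µg/kg. Serum was taken by tail bleed on day 5 and calcium measured colorimetrically.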

[7] = target: T2, Vitamin D3 receptor (Homo sapiens) (UniProt P11473); assay: Activation of VDR in human PBMC cells assessed as increase in 25-hydroxyvitamin D-24-hydroxylase mRNA expression at 10 pM by RT-PCR; format: cell-based
T2 sequence (whole entry): T1 sequence (P11473 whole entry)
In short: (§1)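 PBMCs were isolated from buffy coats on a Ficoll gradient. Agonists were freshly diluted in ethanol, with ethanol in the test conditions at no more than 0.00025%. RNA was DNase-treated to exclude genomic DNA. Transcripts were quantified by RT-PCR and normalized to the GAPDH signal.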

[8] = target: T2, Vitamin D3 receptor (Homo sapiens); assay: Activation of VDR in human PBMC cells assessed as increase in 25-hydroxyvitamin D-24-hydroxylase mRNA expression at 100 pM by RT-PCR; format: cell-based; in short: as §1
[9] = target: T2, Vitamin D3 receptor (Homo sapiens); assay: Activation of VDR in human PBMC cells assessed as increase in cathelicidin antimicrobial peptide mRNA expression at 10 pM by RT-PCR; format: cell-based; in short: as §1
[10] = target: T2, Vitamin D3 receptor (Homo sapiens); assay: Activation of VDR in human PBMC cells assessed as increase in cathelicidin antimicrobial peptide mRNA expression at 100 pM by RT-PCR; format: cell-based; in short: as §1
[11] = target: T1, Vitamin D3 receptor; assay: Activation of VDR in human THP1 cells assessed as increase in 25-hydroxyvitamin D-24-hydroxylase mRNA expression by RT-PCR; format: cell-based, THP-1

CC(C)(O)C#CCC1(C2=CC[C@H]3/C(=C/C=C4C[C@@H](O)C[C@H](O)C4)CCC[C@]23C)CC1
IC50 [1]: 0.001 nM | IC50 [2]: 0.025 nM

C=C1/C(=C\C=C2/CCC[C@]3(C)C(C4(CC#CC(C)(C)O)CC4)=CC[C@@H]23)C[C@@H](O)C[C@@H]1F
IC50 [1]: > 100 nM | IC50 [2]: 0.016 nM

C=C1/C(=C\C=C2/CCC[C@]3(C)C(C4(CCCC(C)(C)O)CC4)=CC[C@@H]23)C[C@@H](O)C[C@@H]1O
EC50 [3]: 0.68 nM | IC50 [4]: < 0.001 nM | IC50 [5]: 3.2 nM | MTD [6]: 1 µg/kg | Activity [7]: Active | Activity [8]: Active | Activity [9]: Active | Activity [10]: Active | EC50 [11]: 0.68 nM

C=C1/C(=C\C=C2/CCC[C@]3(C)C(C4(CC#CC(C)(C)O)CC4)=CC[C@@H]23)C[C@@H](O)C[C@@H]1O
IC50 [1]: 0.001 nM | IC50 [2]: 0.034 nM

C=C1/C(=C\C=C2/CCC[C@]3(C)C(C4(CCC(=O)C(C)(C)O)CC4)=CC[C@@H]23)C[C@@H](O)C[C@@H]1O
EC50 [3]: 0.69 nM | IC50 [4]: < 0.001 nM | IC50 [5]: 3.5 nM | MTD [6]: 3 µg/kg | IC50 [2]: 0.025 nM | Activity [7]: Active | Activity [8]: Active | Activity [9]: Active | Activity [10]: Active | EC50 [11]: 0.69 nM

C[C@]12CCC/C(=C\C=C3C[C@@H](O)C[C@H](O)C3)[C@@H]1CC=C2C1(C/C=C/C(O)(C(F)(F)F)C(F)(F)F)CC1
IC50 [1]: > 100 nM | IC50 [2]: 0.012 nM

C=C1/C(=C\C=C2/CCC[C@]3(C)C(C4(C/C=C/C(O)(C(F)(F)F)C(F)(F)F)CC4)=CC[C@@H]23)C[C@@H](O)C[C@@H]1O
IC50 [1]: > 100 nM | IC50 [2]: 0.04 nM

C[C@]12CCC/C(=C\C=C3C[C@@H](O)C[C@H](O)C3)[C@@H]1CC=C2C1(CC#CC(O)(C(F)(F)F)C(F)(F)F)CC1
IC50 [1]: > 100 nM | IC50 [2]: 0.014 nM

C=C1/C(=C\C=C2/CCC[C@]3(C)C(C4(C/C=C/C(O)(C(F)(F)F)C(F)(F)F)CC4)=CC[C@@H]23)C[C@@H](O)C[C@@H]1F
IC50 [1]: > 100 nM | IC50 [2]: 0.065 nM

C=C1/C(=C\C=C2/CCC[C@]3(C)[C@@H]([C@H](C)CCCC(C)(C)O)CC[C@@H]23)C[C@@H](O)C[C@@H]1O [CALCITRIOL]
MTD [6]: 0.3 µg/kg

C=C1/C(=C\C=C2/CCC[C@]3(C)C(C4(CC#CC(O)(C(F)(F)F)C(F)(F)F)CC4)=CC[C@@H]23)C[C@@H](O)C[C@@H]1O
IC50 [1]: 1 nM | IC50 [2]: 0.045 nM
